The values that follow come from ChEMBL document CHEMBL3351636, “Synthesis and biological evaluation of sophoridinol derivatives as a novel family of potential anticancer agents” (ACS Med Chem Lett, 2014).

Activity calls are given as the source filed them. No cut-off for these calls is given here.

The subject of data set [1] is HepG2. The experiment in a line: Cytotoxicity against human HepG2 cells after 48 hrs by MTT assay. The class given is functional, cell-based. As to conditions: HepG2, 48 h.
The test system of data set [2] is HepG2. The experiment in a line: Cell cycle arrest in human HepG2 cells assessed as accumulation at G0/G1 phase at 1.25 to 5 ug/ml after 24 hrs using propidium iodide by flow cytometry. The class given is functional, cell-based. Summed up: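 HepG2 cells incubated 24 h with compound at 1.25, 2.5 and 5.0 μg/mL or left untreated (control); cell cycle distribution read by flow cytometry; significance versus untreated control given as P < 0.05 / P < 0.01.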

For data set [3], the system named is MCF7. The experiment in a line: Cytotoxicity against adriamycin-resistant human MCF7 cells after 48 hrs by MTT assay. Type of data set: functional, cell-based. As to conditions: MCF7, 48 h.
Data set [4] concerns MCF7. The experiment in a line: Cytotoxicity against human MCF7 cells after 48 hrs by MTT assay. The class given is functional, cell-based. As to conditions: MCF7, 48 h.
A short description of data set [5]: Half life in Sprague-Dawley rat at 25 mg/kg, po as single dose. Also on record: dose 25 mg/kg, route oral. The class given is ADME, organism-based. As to conditions: in vivo. A digest of the protocol:
(§1)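 Adult male Sprague–Dawley rats (n = 3) received a single oral dose of 25 mg/kg. Nine blood samples were drawn over 24 h to build a plasma concentration–time curve. Parameters were derived by noncompartmental analysis and reported as mean ± deviation.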

Data set [6] can be described thus: AUC (0 to t) in Sprague-Dawley rat at 25 mg/kg, po as single dose. The class given is ADME, organism-based. Also on record: dose 25 mg/kg, route oral. As to conditions: plasma. Summed up: as §1
Data set [7] in a line: Mean residence time in Sprague-Dawley rat at 25 mg/kg, po as single dose. As to conditions: in vivo. The class given is ADME, organism-based. Also on record: dose 25 mg/kg, route oral. A digest of the protocol:
as §1

Data set [8] is described as follows: Tmax in Sprague-Dawley rat at 25 mg/kg, po as single dose. Type of data set: ADME, organism-based. Also on record: dose 25 mg/kg, route oral. As to conditions: in vivo. Summed up:
as §1

A short description of data set [9]: AUC (0 to infinity) in Sprague-Dawley rat at 25 mg/kg, po as single dose. Type of data set: ADME, organism-based. As to conditions: plasma. Also on record: time infinity, dose 25 mg/kg, route oral. A digest of the protocol: as §1
Data set [10] is described as follows: Cmax in Sprague-Dawley rat at 25 mg/kg, po as single dose. Type of data set: ADME, organism-based. Also on record: dose 25 mg/kg, route oral. As to conditions: in vivo. Summed up: as §1

In turn, `O=C1CCC[C@@H]2[C@H]3CCCN4CCC[C@H](CN12)[C@@H]34` [SOPHORIDINE] showed an IC50 with HepG2 [1] of more than 80 µM. In the data set on HepG2 [2], the outcome was Active.
`OCCCC[C@@H]1[C@H]2CCCN3CCC[C@H](CN1Cc1ccc4ccccc4c1)[C@@H]23`: the IC50 in the data set on HepG2 [1] is 7.9 µM.
Regarding `COC(=O)CCC[C@@H]1[C@H]2CCCN3CCC[C@H](CN1Cc1ccccc1OC)[C@@H]23`, 10.3 µM corresponded to half-maximal inhibition in the data set with HepG2 [1] (IC50).
`OCCCC[C@@H]1[C@H]2CCCN3CCC[C@H](CN1Cc1cccc4ccccc14)[C@@H]23`: the IC50 with MCF7 [3] is 9.51 µM; in the data set with HepG2 [1], 6.8 µM; in the data set with MCF7 [4] it was 9.07 µM.
Turning to `CCOc1ccc(CN2C[C@H]3CCCN4CCC[C@@H]([C@H]34)[C@H]2CCCCO)cc1OC`, in the data set with HepG2 [1], the IC50 was more than 40 µM.
In the case of `OCCCC[C@@H]1[C@H]2CCCN3CCC[C@H](CN1Cc1c4ccccc4cc4ccccc14)[C@@H]23`, the IC50 in the data set on MCF7 [3] worked out at 5.94 µM; with HepG2 [1], 3.1 µM; in the data set on MCF7 [4] it was 5.63 µM. This molecule showed a half-life in data set [5] of 12.7 h. In [6], this molecule displayed an AUC(0-t) of 10.3 µM·h. The MRT in data set [7] is 5.4 h. Moreover, the time to peak (Tmax) in [8] was determined as 4.6 h. The AUC(0-inf) in [9] was found to be 10.5 µM·h. For the same molecule, the Cmax in data set [10] was 3.4 µM. Further, the outcome in the data set on HepG2 [2] was Active.
As for `COC(=O)CCC[C@@H]1[C@H]2CCCN3CCC[C@H](CN1Cc1c4ccccc4cc4ccccc14)[C@@H]23`, the half-inhibitory concentration (IC50) with HepG2 [1] was determined as 4.3 µM.
In the data set with HepG2 [1], `COc1cccc(CN2C[C@H]3CCCN4CCC[C@@H]([C@H]34)[C@H]2CCCCO)c1Cl` yielded an IC50 of 23.6 µM.
As to `COC(=O)CCC[C@@H]1[C@H]2CCCN3CCC[C@H](CN1Cc1cc(OC)c(OC)c(OC)c1)[C@@H]23`, in the data set with HepG2 [1], the IC50 was more than 40 µM.
Same read-out and setting: for `CCC(O)(CC)CCC[C@@H]1[C@H]2CCCN3CCC[C@H](CN1Cc1c4ccccc4cc4ccccc14)[C@@H]23` the value was 2.7 µM.
Same read-out and setting: for `CC(C)(O)CCC[C@@H]1[C@H]2CCCN3CCC[C@H](CN1Cc1c4ccccc4cc4ccccc14)[C@@H]23` the value was 2.1 µM.
The same measure, in the same setting: under `O=C(O)CCC[C@@H]1[C@H]2CCCN3CCC[C@H](CN1Cc1ccc4ccccc4c1)[C@@H]23` stands more than 40 µM; under `O=C(CCC[C@@H]1[C@H]2CCCN3CCC[C@H](CN1Cc1c4ccccc4cc4ccccc14)[C@@H]23)c1ccc(Cl)cc1`, 2 µM; under `O=C(O)CCC[C@@H]1[C@H]2CCCN3CCC[C@H](CN1Cc1cccc4ccccc14)[C@@H]23`, more than 40 µM.
In the data set on HepG2 [1], `COc1cc(CN2C[C@H]3CCCN4CCC[C@@H]([C@H]34)[C@H]2CCCC(=O)O)cc(OC)c1OC` yielded an IC50 of more than 40 µM.
In turn, `COC(=O)CCC[C@@H]1[C@H]2CCCN3CCC[C@H](CN1Cc1cccc4ccccc14)[C@@H]23` displayed an IC50 in the data set with HepG2 [1] of 3.3 µM.
`COC(=O)CCC[C@@H]1[C@H]2CCCN3CCC[C@H](CN1Cc1ccc(OC)c(OC)c1Cl)[C@@H]23` came in with an IC50 in the data set with HepG2 [1] of 8.4 µM.
On the same count and under the same terms, for `COC(=O)CCC[C@@H]1[C@H]2CCCN3CCC[C@H](CN1Cc1ccc4ccccc4c1)[C@@H]23` the value was 5.8 µM; for `COc1cc(CN2C[C@H]3CCCN4CCC[C@@H]([C@H]34)[C@H]2CCCCO)cc(OC)c1OC`, more than 40 µM.
`COc1ccccc1CN1C[C@H]2CCCN3CCC[C@@H]([C@H]23)[C@H]1CCCCO` came in with an IC50 in the data set on HepG2 [1] of 34.6 µM.
The molecule `COC(=O)CCC[C@@H]1[C@H]2CCCN3CCC[C@H](CN1Cc1cccc(OC)c1)[C@@H]23` registered an IC50 in the data set on HepG2 [1] of 10.7 µM.
In the data set with HepG2 [1], `COc1ccc(CN2C[C@H]3CCCN4CCC[C@@H]([C@H]34)[C@H]2CCCCO)cc1` returned an IC50 of more than 40 µM.
Same read-out and setting: under `CC(=O)O[C@H]1C(=O)[C@@]2(C)[C@H]([C@H](OC(=O)c3ccccc3)[C@]3(O)C[C@H](OC(=O)[C@H](O)[C@@H](NC(=O)c4ccccc4)c4ccccc4)C(C)=C1C3(C)C)[C@]1(OC(C)=O)CO[C@@H]1C[C@@H]2O` [PACLITAXEL] stands 15.6 µM; under `COC(=O)CCC[C@@H]1[C@H]2CCCN3CCC[C@H](CN1Cc1ccc(OC)cc1)[C@@H]23`, 10.7 µM; under `COc1cccc(CN2C[C@H]3CCCN4CCC[C@@H]([C@H]34)[C@H]2CCCC(=O)O)c1OC`, more than 40 µM.
Turning to `COc1ccccc1CN1C[C@H]2CCCN3CCC[C@@H]([C@H]23)[C@H]1CCCC(=O)O`, the IC50 in the data set with HepG2 [1] was more than 40 µM.
On the same count and under the same terms, under `COc1ccc(CN2C[C@H]3CCCN4CCC[C@@H]([C@H]34)[C@H]2CCCCO)c(Cl)c1OC` stands 15.7 µM.
Still for that read-out and setting: for `Fc1ccc(C(=CCC[C@@H]2[C@H]3CCCN4CCC[C@H](CN2Cc2c5ccccc5cc5ccccc25)[C@@H]34)c2ccc(F)cc2)cc1` the value was 5.3 µM; for `COC(=O)CCC[C@@H]1[C@H]2CCCN3CCC[C@H](CN1Cc1ccc(OC)c(OC)c1)[C@@H]23`, more than 40 µM.
